According to ChEMBL document CHEMBL3259739, “Synthesis and structure-activity relationship of trisubstituted thiazoles as Cdc7 kinase inhibitors” (Eur J Med Chem, 2014):
pIC50: −log10 of the molar value.

Legend:
[1] = target: Cyclin-dependent kinase 2/cyclin E1 (Homo sapiens, UniProt P24941); assay: Inhibition of CDK2/Cyclin-E (unknown origin) using maltose binding protein as substrate by HTRF assay; type: protein-complex assay
[2] = target: T1, Testis-specific serine/threonine-protein kinase 1 (Homo sapiens) (UniProt Q9BXA7); assay: Inhibition of TSSK1B (unknown origin) at 1 uM relative to control; settings: values are per cent of control
T1 sequence (whole entry): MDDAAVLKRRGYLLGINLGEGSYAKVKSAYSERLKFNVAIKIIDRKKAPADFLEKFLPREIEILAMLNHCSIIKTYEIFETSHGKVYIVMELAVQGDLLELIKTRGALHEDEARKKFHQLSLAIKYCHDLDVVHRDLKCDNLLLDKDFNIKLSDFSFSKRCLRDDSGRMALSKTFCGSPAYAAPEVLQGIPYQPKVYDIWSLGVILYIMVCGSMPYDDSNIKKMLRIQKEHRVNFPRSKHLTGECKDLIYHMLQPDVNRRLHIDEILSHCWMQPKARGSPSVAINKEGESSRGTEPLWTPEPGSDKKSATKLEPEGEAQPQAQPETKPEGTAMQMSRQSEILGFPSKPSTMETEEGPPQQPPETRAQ
Summary of the method: (§1)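 KinomeSCAN competitive binding panel of 100 kinases; compounds tested at 1 µM in duplicate; read-out is percent […] control.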

[3] = target: T2, cGMP-dependent protein kinase 1 (Homo sapiens) (UniProt Q13976); assay: Inhibition of PRKG1 (unknown origin) at 1 uM relative to control; settings: values are per cent of control
T2 sequence (whole entry): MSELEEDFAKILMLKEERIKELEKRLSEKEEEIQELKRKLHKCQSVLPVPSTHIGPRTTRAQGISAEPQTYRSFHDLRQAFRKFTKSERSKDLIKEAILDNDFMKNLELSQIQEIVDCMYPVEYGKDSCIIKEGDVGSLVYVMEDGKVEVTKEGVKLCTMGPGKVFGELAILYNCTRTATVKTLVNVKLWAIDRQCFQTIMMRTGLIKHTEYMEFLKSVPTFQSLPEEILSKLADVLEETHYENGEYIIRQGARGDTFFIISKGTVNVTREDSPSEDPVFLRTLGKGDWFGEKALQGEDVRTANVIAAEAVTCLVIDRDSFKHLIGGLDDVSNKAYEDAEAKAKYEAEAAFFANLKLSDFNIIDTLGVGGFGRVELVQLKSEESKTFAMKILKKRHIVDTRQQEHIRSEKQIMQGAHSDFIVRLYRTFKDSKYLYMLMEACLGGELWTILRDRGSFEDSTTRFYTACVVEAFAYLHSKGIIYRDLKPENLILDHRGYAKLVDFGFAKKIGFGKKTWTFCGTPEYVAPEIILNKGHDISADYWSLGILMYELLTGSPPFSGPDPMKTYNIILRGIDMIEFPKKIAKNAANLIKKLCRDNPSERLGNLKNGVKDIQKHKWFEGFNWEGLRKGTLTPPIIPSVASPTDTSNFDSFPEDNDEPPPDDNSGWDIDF

[4] = target: T3, Serine/threonine-protein kinase TAO2 (Homo sapiens) (UniProt Q9UL54); assay: Inhibition of TAOK2 (unknown origin) at 1 uM relative to control; settings: values are per cent of control; summary of the method: as §1
T3 sequence (whole entry): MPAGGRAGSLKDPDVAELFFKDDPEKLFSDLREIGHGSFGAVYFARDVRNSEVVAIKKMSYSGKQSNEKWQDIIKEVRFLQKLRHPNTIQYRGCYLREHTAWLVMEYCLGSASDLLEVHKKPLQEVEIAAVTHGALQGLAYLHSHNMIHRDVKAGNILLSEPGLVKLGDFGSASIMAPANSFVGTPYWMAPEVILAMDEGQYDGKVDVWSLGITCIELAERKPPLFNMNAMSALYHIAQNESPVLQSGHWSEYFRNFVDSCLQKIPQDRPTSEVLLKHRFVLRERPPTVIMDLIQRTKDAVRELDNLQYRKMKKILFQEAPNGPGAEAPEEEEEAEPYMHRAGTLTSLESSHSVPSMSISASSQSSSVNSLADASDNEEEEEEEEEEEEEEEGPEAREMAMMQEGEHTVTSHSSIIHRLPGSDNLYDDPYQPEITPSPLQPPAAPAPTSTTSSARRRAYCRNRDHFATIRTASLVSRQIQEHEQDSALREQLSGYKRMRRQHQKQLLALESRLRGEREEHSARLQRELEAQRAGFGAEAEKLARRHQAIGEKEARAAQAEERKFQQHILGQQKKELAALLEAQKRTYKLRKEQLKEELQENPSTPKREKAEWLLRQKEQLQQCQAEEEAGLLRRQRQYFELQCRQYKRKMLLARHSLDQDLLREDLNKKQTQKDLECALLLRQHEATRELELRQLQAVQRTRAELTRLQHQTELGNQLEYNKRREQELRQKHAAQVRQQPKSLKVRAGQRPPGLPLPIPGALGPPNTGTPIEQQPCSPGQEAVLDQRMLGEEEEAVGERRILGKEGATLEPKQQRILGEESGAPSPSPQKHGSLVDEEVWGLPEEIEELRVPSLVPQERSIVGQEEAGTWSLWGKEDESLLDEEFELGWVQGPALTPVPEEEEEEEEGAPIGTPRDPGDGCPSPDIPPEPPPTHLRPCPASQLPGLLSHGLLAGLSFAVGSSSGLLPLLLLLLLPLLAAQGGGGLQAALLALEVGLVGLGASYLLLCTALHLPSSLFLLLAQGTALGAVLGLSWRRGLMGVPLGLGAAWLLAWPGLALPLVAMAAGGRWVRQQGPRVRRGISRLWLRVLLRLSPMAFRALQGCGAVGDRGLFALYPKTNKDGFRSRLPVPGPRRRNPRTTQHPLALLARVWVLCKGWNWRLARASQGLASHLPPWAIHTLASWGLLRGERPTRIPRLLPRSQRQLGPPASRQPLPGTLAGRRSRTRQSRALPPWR

[5] = target: ALK tyrosine kinase receptor (Homo sapiens) (UniProt Q9UM73); assay: Inhibition of ALK (unknown origin) at 1 uM relative to control; values are per cent of control
[6] = target: Hepatocyte growth factor receptor (Homo sapiens) (UniProt P08581); assay: Inhibition of MET (unknown origin) at 1 uM relative to control; values are per cent of control
Sequence of Hepatocyte growth factor receptor (Homo sapiens) (P08581 whole entry): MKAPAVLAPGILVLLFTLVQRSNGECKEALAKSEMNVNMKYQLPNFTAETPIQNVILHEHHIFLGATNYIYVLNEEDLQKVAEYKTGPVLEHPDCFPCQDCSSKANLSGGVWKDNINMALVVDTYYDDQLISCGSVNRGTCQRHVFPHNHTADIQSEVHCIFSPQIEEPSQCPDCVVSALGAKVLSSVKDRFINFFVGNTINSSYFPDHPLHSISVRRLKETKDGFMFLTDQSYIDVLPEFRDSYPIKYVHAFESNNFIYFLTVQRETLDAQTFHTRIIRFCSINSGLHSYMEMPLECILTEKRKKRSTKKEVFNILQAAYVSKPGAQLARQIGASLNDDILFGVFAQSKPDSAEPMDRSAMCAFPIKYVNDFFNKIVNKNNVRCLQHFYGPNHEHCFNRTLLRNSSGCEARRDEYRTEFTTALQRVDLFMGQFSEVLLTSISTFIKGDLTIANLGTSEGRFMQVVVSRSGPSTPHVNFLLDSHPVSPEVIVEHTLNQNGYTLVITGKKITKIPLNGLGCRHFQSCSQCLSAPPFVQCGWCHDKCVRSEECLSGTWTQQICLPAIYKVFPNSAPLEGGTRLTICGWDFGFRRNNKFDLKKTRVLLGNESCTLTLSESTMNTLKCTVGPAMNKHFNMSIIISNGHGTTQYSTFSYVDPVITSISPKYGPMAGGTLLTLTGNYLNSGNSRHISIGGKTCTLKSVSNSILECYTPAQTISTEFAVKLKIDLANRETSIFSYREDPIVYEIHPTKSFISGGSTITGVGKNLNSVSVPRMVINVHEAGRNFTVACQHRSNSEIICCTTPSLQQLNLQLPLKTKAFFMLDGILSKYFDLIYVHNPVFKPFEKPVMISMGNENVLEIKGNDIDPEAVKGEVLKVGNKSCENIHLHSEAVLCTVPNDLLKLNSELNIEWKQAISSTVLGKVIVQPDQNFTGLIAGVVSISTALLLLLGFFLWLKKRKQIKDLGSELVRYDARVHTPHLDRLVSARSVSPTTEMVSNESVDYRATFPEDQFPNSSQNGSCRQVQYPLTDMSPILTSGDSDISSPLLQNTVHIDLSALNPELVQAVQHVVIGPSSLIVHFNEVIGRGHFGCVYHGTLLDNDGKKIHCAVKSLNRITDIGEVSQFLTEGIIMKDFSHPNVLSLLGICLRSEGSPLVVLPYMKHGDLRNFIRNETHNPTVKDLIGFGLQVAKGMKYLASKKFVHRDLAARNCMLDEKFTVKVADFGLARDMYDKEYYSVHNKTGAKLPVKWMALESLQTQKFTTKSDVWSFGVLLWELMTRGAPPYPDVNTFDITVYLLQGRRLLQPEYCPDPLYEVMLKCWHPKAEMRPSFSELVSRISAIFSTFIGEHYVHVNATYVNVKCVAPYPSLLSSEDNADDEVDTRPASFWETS

[7] = target: Insulin receptor (Homo sapiens) (UniProt P06213); assay: Inhibition of INSR (unknown origin) at 1 uM relative to control; values are per cent of control
Sequence of Insulin receptor (Homo sapiens) (P06213 28-758 limits assumed): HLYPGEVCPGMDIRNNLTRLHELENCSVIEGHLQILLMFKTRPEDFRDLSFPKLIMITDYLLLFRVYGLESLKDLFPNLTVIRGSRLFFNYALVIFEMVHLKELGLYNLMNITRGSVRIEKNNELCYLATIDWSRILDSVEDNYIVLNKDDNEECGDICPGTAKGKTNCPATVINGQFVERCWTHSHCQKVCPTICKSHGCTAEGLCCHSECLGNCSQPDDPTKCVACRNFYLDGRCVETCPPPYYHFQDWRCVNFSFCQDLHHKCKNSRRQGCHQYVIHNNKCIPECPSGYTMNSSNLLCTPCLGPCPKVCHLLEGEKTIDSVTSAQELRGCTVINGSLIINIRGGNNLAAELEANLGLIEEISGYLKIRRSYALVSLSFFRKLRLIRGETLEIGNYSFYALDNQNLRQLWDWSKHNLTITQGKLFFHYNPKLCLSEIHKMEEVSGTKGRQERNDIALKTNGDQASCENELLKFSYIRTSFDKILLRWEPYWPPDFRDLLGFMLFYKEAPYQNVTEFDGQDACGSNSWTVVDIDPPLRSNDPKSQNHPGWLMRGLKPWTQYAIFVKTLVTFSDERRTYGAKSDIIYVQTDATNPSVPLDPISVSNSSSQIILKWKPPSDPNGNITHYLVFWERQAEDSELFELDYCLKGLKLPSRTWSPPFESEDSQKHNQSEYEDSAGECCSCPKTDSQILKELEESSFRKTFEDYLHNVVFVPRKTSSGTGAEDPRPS
Sequence of Insulin receptor (Homo sapiens) (P06213 763-1382 limits assumed): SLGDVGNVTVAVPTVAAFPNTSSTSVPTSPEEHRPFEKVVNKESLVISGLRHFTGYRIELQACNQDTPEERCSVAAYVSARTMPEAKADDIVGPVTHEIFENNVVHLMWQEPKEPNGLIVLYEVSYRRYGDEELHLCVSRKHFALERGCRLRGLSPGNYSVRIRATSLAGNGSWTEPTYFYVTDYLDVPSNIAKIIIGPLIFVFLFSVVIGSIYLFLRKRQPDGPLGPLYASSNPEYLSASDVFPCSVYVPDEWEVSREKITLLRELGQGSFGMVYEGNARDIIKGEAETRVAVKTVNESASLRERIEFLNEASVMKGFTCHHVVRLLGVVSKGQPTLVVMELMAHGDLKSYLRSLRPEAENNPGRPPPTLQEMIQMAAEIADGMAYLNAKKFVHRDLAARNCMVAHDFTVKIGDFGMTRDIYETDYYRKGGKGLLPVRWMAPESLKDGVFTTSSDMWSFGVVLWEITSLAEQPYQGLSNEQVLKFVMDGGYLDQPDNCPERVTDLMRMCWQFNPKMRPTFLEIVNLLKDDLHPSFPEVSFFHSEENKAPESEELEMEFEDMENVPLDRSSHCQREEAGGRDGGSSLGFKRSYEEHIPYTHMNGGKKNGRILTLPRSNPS

[8] = target: Mitogen-activated protein kinase kinase kinase kinase 4 (Homo sapiens) (UniProt O95819); assay: Inhibition of MAP4K4 (unknown origin) at 1 uM relative to control; values are per cent of control
[9] = target: MAP kinase-activated protein kinase 2 (Homo sapiens) (UniProt P49137); assay: Inhibition of MAPKAPK2 (unknown origin) at 1 uM relative to control; values are per cent of control
Sequence of MAP kinase-activated protein kinase 2 (Homo sapiens) (P49137 whole entry, looked up, the tested form may be a part): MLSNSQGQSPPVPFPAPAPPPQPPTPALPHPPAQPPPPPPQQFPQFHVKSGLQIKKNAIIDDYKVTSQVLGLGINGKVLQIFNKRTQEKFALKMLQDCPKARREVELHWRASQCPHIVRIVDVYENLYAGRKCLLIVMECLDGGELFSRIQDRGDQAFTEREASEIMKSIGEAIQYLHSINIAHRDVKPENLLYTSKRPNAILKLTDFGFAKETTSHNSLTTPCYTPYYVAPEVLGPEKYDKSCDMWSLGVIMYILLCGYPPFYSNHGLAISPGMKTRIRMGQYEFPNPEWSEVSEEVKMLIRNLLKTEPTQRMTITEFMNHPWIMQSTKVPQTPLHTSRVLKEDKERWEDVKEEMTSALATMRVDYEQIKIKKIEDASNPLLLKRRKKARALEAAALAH

[10] = target: Tyrosine-protein kinase JAK2 (Homo sapiens) (UniProt O60674); assay: Inhibition of JH1 catalytic domain of JAK2 (unknown origin) at 1 uM relative to control; values are per cent of control
Sequence of Tyrosine-protein kinase JAK2 (Homo sapiens) (O60674 whole entry, the tested form may be a part): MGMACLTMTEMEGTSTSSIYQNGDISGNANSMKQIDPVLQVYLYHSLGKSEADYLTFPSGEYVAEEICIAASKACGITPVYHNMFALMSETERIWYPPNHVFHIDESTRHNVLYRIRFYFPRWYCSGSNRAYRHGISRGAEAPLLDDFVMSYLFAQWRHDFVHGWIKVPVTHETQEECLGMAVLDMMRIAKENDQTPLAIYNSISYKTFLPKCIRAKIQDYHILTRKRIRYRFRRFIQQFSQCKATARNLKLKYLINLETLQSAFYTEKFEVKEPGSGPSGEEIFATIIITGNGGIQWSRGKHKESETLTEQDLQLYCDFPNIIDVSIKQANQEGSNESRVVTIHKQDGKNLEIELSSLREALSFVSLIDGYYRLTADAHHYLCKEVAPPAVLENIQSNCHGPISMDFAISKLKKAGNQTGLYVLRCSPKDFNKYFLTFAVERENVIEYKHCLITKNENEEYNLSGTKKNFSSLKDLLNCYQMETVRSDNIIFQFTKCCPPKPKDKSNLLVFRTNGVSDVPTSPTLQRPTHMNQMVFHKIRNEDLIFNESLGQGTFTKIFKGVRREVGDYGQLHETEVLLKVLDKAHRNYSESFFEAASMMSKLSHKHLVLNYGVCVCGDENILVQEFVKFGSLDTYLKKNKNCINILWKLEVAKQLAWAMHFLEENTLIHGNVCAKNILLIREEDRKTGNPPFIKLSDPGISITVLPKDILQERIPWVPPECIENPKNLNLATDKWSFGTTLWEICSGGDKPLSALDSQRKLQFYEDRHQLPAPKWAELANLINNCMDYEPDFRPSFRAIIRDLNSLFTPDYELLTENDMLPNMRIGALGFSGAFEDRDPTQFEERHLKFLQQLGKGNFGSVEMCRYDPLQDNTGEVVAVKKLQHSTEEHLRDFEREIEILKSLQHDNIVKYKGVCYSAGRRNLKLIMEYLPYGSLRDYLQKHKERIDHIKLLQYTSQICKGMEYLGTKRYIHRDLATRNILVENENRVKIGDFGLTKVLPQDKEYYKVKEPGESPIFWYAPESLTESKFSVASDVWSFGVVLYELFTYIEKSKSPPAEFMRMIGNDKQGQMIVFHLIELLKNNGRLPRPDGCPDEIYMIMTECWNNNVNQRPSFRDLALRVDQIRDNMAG

SMILES | pIC50 [1] | residual binding, % of control [2] | residual binding, % of control [3] | residual binding, % of control [4] | residual activity [5] | residual activity [6] | residual activity [7] | residual activity [8] | residual activity [9] | residual activity [10]
CCOC(=O)c1sc(-c2ccncc2)nc1O | < 3.90 | 89% | 75% | 100% | 86% | 81% | 92% | 80% | 94% | 100%
COc1ccc(-c2nc(-c3ccnc(N)n3)sc2C(N)=O)c(Cl)c1 | 4.97 | 83% | 51% | 25% | 63% | 86% | 82% | 89% | 100% | 100%
NC(=O)c1sc(-c2ccnc(N)n2)nc1-c1ccc(Cl)cc1Cl | 5.74 | 100% | 88% | 55% | 100% | 88% | 78% | 72% | 96% | 100%
